# Assays:
# [1] = test system: MT4; test: Compound dose required to reduce the viability of mock-infected cells by 50%.; type: functional; conditions: Homo sapiens
# Procedure, shortened: (§1)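 Mock-infected MT-4 cells (1 × 10^4/well) exposed to serial compound concentrations, run in parallel with the antiviral assay, 4 days at 37 °C. Viability read by MTT; CC50 is the dose reducing viability by 50%. Means of three separate experiments.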
# [2] = target: Human immunodeficiency virus type 1 reverse transcriptase (Human immunodeficiency virus 1, UniProt Q72547); test: Dose required to inhibit HIV-1 recombinant reverse transcriptase (rRT) activity by 50%.; type: functional
# Procedure, shortened: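 Highly purified recombinant HIV-1 RT, assayed for RNA-dependent DNA polymerase activity. Template-primer: poly(rC)-oligo(dG)12–18 at 0.5 OD260 units/mL, with [3H]dGTP (1 Ci/mmol). Incubated 20 min at 37 °C; acid-insoluble radioactivity counted on glass fiber filters. Value is the dose giving 50% inhibition; means of three experiments.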
# [3] = test system: MT4; test: Compound dose required to achieve 50% protection of MT-4 cells from HIV-1 induced cytopathogenicity.; type: functional, cell-based; conditions: Homo sapiens
# Procedure, shortened: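 HIV-1 IIIB (100 CCID50/well) added to MT-4 cells (1 × 10^4/well) with or without serial compound concentrations; 4-day incubation at 37 °C. Viable cells counted by MTT; EC50 is the dose giving 50% protection from virus-induced cytopathogenicity. Means of three separate experiments.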
# [4] = test system: MT4; test: Dose required to achieve 50% protection of MT-4 cells from HIV-1 induced cytopathogenicity; type: functional, cell-based; conditions: Homo sapiens
# [5] = test system: MT4; test: Compound dose required to reduce the viability of mock-infected cells by 50%; type: functional; conditions: Homo sapiens
# [6] = test system: MT4; test: Selectivity index calculated as the ratio between CC50 and EC50; type: functional
# Procedure, shortened: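 Ratio CC50/EC50, both from MTT-read 4-day MT-4 assays (mock-infected and HIV-1 IIIB-infected, 100 CCID50) run in parallel.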
# [7] = test system: MT4; test: Compound dose required to reduce the viability of mock-infected cells by 50%, as determined by the MTT method.; type: functional; conditions: Homo sapiens; procedure, shortened: as §1
SMILES,CC50 [1],IC50 [2],EC50 [3],EC50 [4],CC50 [5],SI [6],CC50 [7]
Cc1cccc(Cc2cc(O)nc(S)n2)c1,258 µM,> 10 µM,> 258 µM,,,,
Oc1cc(Cc2ccccc2)nc(SC2CCCCC2)n1,,3 µM,,0.8 µM,> 330 µM,,
CCC(C)Sc1nc(O)cc(Cc2cccc(C)c2)n1 (stereo not drawn),,1.2 µM,,0.6 µM,> 347 µM,>578,
CSc1nc(O)cc(Cc2cccc(C)c2)n1,,> 10 µM,,17 µM,317 µM,19,
CC(C)SC1=N/C(=C/c2ccccc2)C(C)(C)C(=O)N1,,4.3 µM,,3.6 µM,20 µM,5.5,
Cc1c(O)nc(SC(C)C)nc1Cc1ccccc1,,2.5 µM,,1.8 µM,140 µM,77,
CSc1nc(O)c(C)c(Cc2ccccc2)n1,,4.9 µM,,1.2 µM,> 406 µM,>338,
CCC(C)Sc1nc(O)c(C)c(Cc2ccccc2)n1 (stereo not drawn),,2.4 µM,,0.6 µM,86 µM,140,
Cc1c(O)nc(SCC(C)C)nc1Cc1ccccc1,,2.2 µM,,0.8 µM,130 µM,162,
Cc1c(O)nc(SC2CCCCC2)nc1Cc1ccccc1,,4.3 µM,,0.6 µM,> 318 µM,>530,
CCC(C)SC1=N/C(=C/c2ccccc2)C(C)(C)C(=O)N1 (stereo not drawn),,4.3 µM,,3.3 µM,16 µM,4.8,
CC1(C)C(=O)NC(SC2CCCCC2)=N/C1=C/c1ccccc1,,> 10 µM,,9.1 µM,91 µM,10,
Cc1cccc(Cc2nc(SC3CCCCC3)nc(O)c2C)c1,,1.3 µM,,0.6 µM,> 304 µM,>506,
Cc1c(O)nc(S)nc1Cc1ccccc1,,> 10 µM,,> 108 µM,431 µM,,
Cc1cccc(Cc2nc(SCC(C)C)nc(O)c2C)c1,,4.6 µM,,1.6 µM,330 µM,206,
CCC(C)Sc1nc(O)c(C)c(Cc2cccc(C)c2)n1 (stereo not drawn),,2.7 µM,,1 µM,100 µM,100,
C=CCSc1nc(O)cc(Cc2cccc(C)c2)n1,,,,3.6 µM,188 µM,52,
CC(C)=CCSc1nc(O)cc(Cc2cccc(C)c2)n1,,,,13 µM,193 µM,15,
Cc1cccc(Cc2nc(SC(C)C)nc(O)c2C)c1,,2.5 µM,,1.3 µM,100 µM,77,
CC(C)CSC1=N/C(=C/c2ccccc2)C(C)(C)C(=O)N1,,4.6 µM,,3.6 µM,20 µM,5.5,
CC1(C)C(=O)NC(SC2CCCC2)=N/C1=C/c1ccccc1,,> 10 µM,,10 µM,18 µM,1.8,
Oc1cc(Cc2ccccc2)nc(SC2CCCC2)n1,,2.8 µM,,1.7 µM,147 µM,86,
CC1(C)C(=O)NC(=S)N/C1=C/c1ccccc1,,,,> 406 µM,> 406 µM,,

SMILES,CC50 [1],IC50 [2],EC50 [3],EC50 [4],CC50 [5],SI [6],CC50 [7]
Cc1cccc(Cc2cc(O)nc(SC3CCCC3)n2)c1,,2.6 µM,,1.2 µM,> 333 µM,>278,
Cc1cccc(/C=C2/NC(=S)NC(=O)C2(C)C)c1,,,,> 165 µM,165 µM,,
Cc1cccc(Cc2nc(S)nc(O)c2C)c1,,> 10 µM,,> 102 µM,284 µM,,
Cc1cccc(/C=C2/N=C(SC3CCCC3)NC(=O)C2(C)C)c1,,,,> 304 µM,> 304 µM,,
Cc1cccc(Cc2cc(O)nc(SC3CCCCC3)n2)c1,,2.6 µM,,1.5 µM,> 318 µM,>212,
CSc1nc(O)c(C)c(Cc2cccc(C)c2)n1,,2.5 µM,,3 µM,385 µM,128,
C/C=C/CSc1nc(O)cc(Cc2cccc(C)c2)n1,,,,8 µM,165 µM,21,
Cc1cccc(/C=C2/N=C(SCC(C)C)NC(=O)C2(C)C)c1,,,,> 316 µM,,,> 316 µM
CC(C)Sc1nc(O)cc(Cc2ccccc2)n1,,> 10 µM,,7.7 µM,332 µM,43,
Cc1cccc(Cc2cc(O)nc(SC(C)C)n2)c1,,2.9 µM,,1.3 µM,225 µM,173,
Cc1cccc(/C=C2/N=C(SC(C)C)NC(=O)C2(C)C)c1,,,,> 69 µM,69 µM,,
CCC(C)Sc1nc(O)cc(Cc2ccccc2)n1 (stereo not drawn),,2.7 µM,,1.2 µM,150 µM,125,
Cc1ccnc2c1NC(=O)c1cccnc1N2C1CC1 [NEVIRAPINE],,,,0.3 µM,> 376 µM,>1250,
CCC(C)SC1=N/C(=C/c2cccc(C)c2)C(C)(C)C(=O)N1 (stereo not drawn),,,,> 25 µM,25 µM,,
CSC1=N/C(=C/c2ccccc2)C(C)(C)C(=O)N1,,6.1 µM,,3.1 µM,160 µM,53,
CC(C)CSc1nc(O)cc(Cc2ccccc2)n1,,9.4 µM,,5.1 µM,186 µM,36,
Cc1cccc(Cc2nc(SC3CCCC3)nc(O)c2C)c1,,3.4 µM,,0.6 µM,> 318 µM,>530,
Cc1c(O)nc(SC2CCCC2)nc1Cc1ccccc1,,3.4 µM,,0.6 µM,> 333 µM,>555,
Cc1cn([C@H]2C[C@H](N=[N+]=[N-])[C@@H](CO)O2)c(=O)[nH]c1=O [ZIDOVUDINE],,,,,> 20 µM,>2000,
CSc1nc(O)cc(Cc2ccccc2)n1,,> 10 µM,,34.5 µM,> 431 µM,>12,
Cc1cccc(/C=C2/N=C(SC3CCCCC3)NC(=O)C2(C)C)c1,,,,> 292 µM,> 292 µM,,
Cc1cccc(Cc2cc(O)nc(SCC(C)C)n2)c1,,8.4 µM,,3.3 µM,163 µM,49,
CSC1=N/C(=C/c2cccc(C)c2)C(C)(C)C(=O)N1,,,,> 5.2 µM,5.2 µM,,

# Reference: ChEMBL document CHEMBL1128518, “Synthesis and anti-HIV-1 activity of thio analogues of dihydroalkoxybenzyloxopyrimidines” (J Med Chem, 1995)
